Assay results published in article PMC4562733 (International Journal of Nanomedicine, 2015).
In brackets after ≈: the same amount, converted by molar mass.

How the values were obtained:
[1] = PTX loading by HPLC standard curve; type: physicochemical; conditions: HPLC peak area versus PTX content, n=5
How it was run: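 PTX content of the conjugate was calculated theoretically and checked against an HPLC standard curve of peak area versus PTX content, with standards in anhydrous ethyl alcohol.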

[2] = Release of free PTX in PBS; type: physicochemical; conditions: PBS pH 7.4, 37°C, 4 hours
How it was run: (§1)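 Test conjugate was dissolved at 5 mg per 2.5 mL in PBS pH 7.4 or human plasma and held at 37°C for up to 12 hours. Aliquots were drawn at set times and free PTX was extracted into ethyl acetate. Free PTX was quantified by reverse-phase C18 HPLC at 1 mL per minute and 30°C, with UV detection at 227 nm.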

MDA-MB-231 cells [3] = experiment: Cellular uptake by flow cytometry; type: cell-based, human; conditions: MDA-MB-231, 1 mg/mL, 8 hours
How it was run: (§2)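 Cells were seeded at 5×10^5 per well in culture medium (37°C, 5% CO2) and left overnight. They were then given 1 mg/mL solution of the FITC- or 5-aminofluorescein-labelled folate–PTX conjugates and incubated 8 h at 37°C. Cells were resuspended in PBS and immediately analysed by flow cytometry for percentage of fluorescent cells.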

MCF-7 cells [4] = experiment: Cellular uptake by flow cytometry; type: cell-based, human; conditions: MCF-7, 1 mg/mL, 8 hours
How it was run: as §2

A549 cells [5] = experiment: Cellular uptake by flow cytometry; type: cell-based, human; conditions: A549, 1 mg/mL, 8 hours
How it was run: as §2

HEK293 cells = experiment: Cellular uptake by flow cytometry; type: cell-based, human; conditions: HEK293 normal cells, 1 mg/mL, 8 hours
How it was run: as §2

[6] = system: tumor cell lines (MDA-MB-231, MCF-7, A549); experiment: Cellular uptake by flow cytometry, tumor groups together; type: cell-based, human; conditions: range over the three tumor cell lines
How it was run: as §2

[7] = system: MDA-MB-231, MCF-7, and A549 cancer cells; experiment: Cell viability; type: cell-based, human
How it was run: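 MTT assay. Cells were plated at 5×10^3 per well and exposed for 48 h to PTX or the conjugates (theoretical PTX content 45.93% and 47.71%) at […]–1 μg/mL, equal to 0.01435–0.4771 μg/mL conjugated PTX. Each drug was tested in six wells. MTT (5 mg/mL stock) was then added and absorbance read at 490 nm.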

MDA-MB-231 cells [8] = experiment: Apoptosis study, PI staining and flow cytometry; type: cell-based, human; conditions: MDA-MB-231, 24 hours, 1 mg/mL
How it was run: (§3)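 Cells grown at 37°C, 5% CO2 in DMEM or RPMI 1640 with 10% FBS and penicillin/streptomycin. They were exposed for 24 h to free PTX or the fluorescein-labelled folate–PTX conjugates, added as a 1 mg/mL solution. Cells were then resuspended in binding buffer, stained with propidium iodide, and analysed at once by flow cytometry. The PI-positive late apoptotic/necrotic quadrant (Q4) was scored.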

MCF-7 cells [9] = experiment: Apoptosis study, PI staining and flow cytometry; type: cell-based, human; conditions: MCF-7, 24 hours, 1 mg/mL
How it was run: as §3

A549 cells [10] = experiment: Apoptosis study, PI staining and flow cytometry; type: cell-based, human; conditions: A549, 24 hours, 1 mg/mL
How it was run: as §3

MCF-7 tumors = experiment: In vivo antitumor activity; parameters: species or system nude mice; conditions: MCF-7-bearing mice; for tumor growth inhibition rate: 5 mg/kg i.v. every 3 days, five injections
How it was run: (§4)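 Tumor cells implanted in the upper right axillary fossa of nude mice; treatment began when tumors reached 0.2–0.5 cm diameter. Mice were randomized to four groups (n=5): PBS pH 7.4 control, free paclitaxel, or test conjugates, each at 5 mg/kg in 0.2 mL. Dosing was by tail vein every 3 days, five injections over 15 days. Tumor volume and body weight were recorded daily; values are mean ± SD.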

A549 tumors = experiment: In vivo antitumor activity; parameters: species or system nude mice; conditions: for tumor growth inhibition rate: 5 mg/kg i.v. every 3 days, five injections
How it was run: as §4

Aqueous solubility = type: physicochemical; conditions: water, room temperature (25°C), n=4
[11] = Release of free PTX in human plasma, HPLC; type: in vitro ADME; conditions: 37°C, 4 hours
How it was run: as §1

Acute toxicity = conditions: both, Kunming, mouse, in vivo, iv
normal (Kunming) mice = experiment: Acute toxicity; conditions: tail vein, mice

| Compound | PTX loading [1] | free PTX released [2] [%] | cell uptake rate (MDA-MB-231 cells [3]) [%] | cell uptake rate (MCF-7 cells [4]) [%] | cell uptake rate (A549 cells [5]) [%] | cell uptake rate (HEK293 cells) [%] | percentage cell uptake in the tumor groups [6] | late apoptosis/necrotic value (Q4) (MDA-MB-231 cells [8]) [%] | late apoptosis/necrotic value (Q4) (MCF-7 cells [9]) [%] | late apoptosis/necrotic value (Q4) (A549 cells [10]) [%] | tumor growth inhibition rate (MCF-7 tumors) | tumor growth inhibition rate (A549 tumors; A549-bearing mice) [%] | decrease of body weight, of original weight (A549 tumors; A549-bearing mice) | other results |
| --- | --- | --- | --- | --- | --- | --- | --- | --- | --- | --- | --- | --- | --- | --- |
| folic acid-fluorescein-5(6)-isothiocyanate-arginine-paclitaxel [FA-FITC-Arg-PTX] | 38.70%±0.49% | 25.8 | 89.6 | 78.1 | 63.2 | 2.1 | 63.22%–89.63% | 36.5 | 26.7 | 16.8 | 57.63% | 48.65 | – | cell viability ([7]; tumor cells, high doses): approximately 20% |
| CC(=O)O[C@H]1C(=O)[C@@]2(C)[C@H]([C@H](OC(=O)c3ccccc3)[C@]3(O)C[C@H](OC(=O)[C@H](OC(=O)[C@H](CCC(=O)Nc4ccc5c(c4)C(=O)OC54c5ccc(O)cc5Oc5cc(O)ccc54)NC(=O)CC[C@H](NC(=O)c4ccc(NCc5cnc6nc(N)[nH]c(=O)c6n5)cc4)C(=O)O)[C@@H](NC(=O)c4ccccc4)c4ccccc4)C(C)=C1C3(C)C)[C@]1(OC(C)=O)CO[C@@H]1C[C@@H]2O [FA-5AF-Glu-PTX, folic acid-5-aminofluorescein-glutamic-paclitaxel] | 32.19%±0.35% | 23.3 | 85.9 | 75.1 | 59.0 | 1.9 | 59.01%–85.93% | 34.1 | 27.9 | 16.3 | – | – | about 2% | solubility (Aqueous solubility): 6410 ± 180 µg/mL (≈ 3.69 mM); free PTX released [11]: 54.84%; body weight change during treatment (MCF-7 tumors): gradual increase; inhibition rate relative to free PTX (A549 tumors; A549 tumor): ~1.3 times |
| CC(=O)O[C@H]1C(=O)[C@@]2(C)[C@H]([C@H](OC(=O)c3ccccc3)[C@]3(O)C[C@H](OC(=O)[C@H](O)[C@@H](NC(=O)c4ccccc4)c4ccccc4)C(C)=C1C3(C)C)[C@]1(OC(C)=O)CO[C@@H]1C[C@@H]2O [PTX, Paclitaxel, reference compound] | – | – | – | – | – | – | – | 25.8 | 19.9 | 14.6 | about 38.16% | 35.23 | about 25.34% | inhibition ratio (of total cells) ([7]; MTT, 48 hours, three tumor cell lines, maximum reached): ≤ 62.4%; body weight loss (MCF-7 tumors; end of treatment): 3.88 g; body weight loss, of original body weight (MCF-7 tumors; end of treatment): approximately 20%; decrease of body weight (A549 tumors; A549-bearing mice): 3.92 g; LD50 at 14 days (Acute toxicity): 25.48 ± 0.17 mg/kg; survival rate (normal (Kunming) mice; 15 mg/kg): 90%; survival rate (normal (Kunming) mice; 45 mg/kg): 0% |
